Source: PubChem BioAssay
NR2E3 ag-1: activates human photoreceptor nuclear receptor NR2E3 | Q9Y5X4 | GST-NR2E3/biotin-RetCOR TR-FRET, 1536-well | inhibition of corepressor binding, % at 4.78 µM | hit rate 0.12% among 320,000 | AID 2300;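 active means percent inhibition above the cutoff of mean plus 3 SD of all tested compounds, set per screening campaign, cut at about 20% in these data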;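 further: 0% = DMSO wells and 100% = biotin wells as full block of FRET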
Target sequence (Q9Y5X4 whole entry, looked up): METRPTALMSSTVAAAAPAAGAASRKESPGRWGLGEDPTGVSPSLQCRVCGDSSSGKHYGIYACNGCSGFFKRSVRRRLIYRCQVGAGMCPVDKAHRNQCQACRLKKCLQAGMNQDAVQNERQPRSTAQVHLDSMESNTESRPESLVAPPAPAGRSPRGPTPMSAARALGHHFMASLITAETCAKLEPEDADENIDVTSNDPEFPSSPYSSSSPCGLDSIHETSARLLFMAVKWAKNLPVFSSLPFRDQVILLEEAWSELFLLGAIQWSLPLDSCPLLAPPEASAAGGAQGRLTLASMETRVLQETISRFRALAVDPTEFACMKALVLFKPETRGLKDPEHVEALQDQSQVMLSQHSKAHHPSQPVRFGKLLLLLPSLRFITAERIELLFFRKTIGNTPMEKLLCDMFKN
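Material: NR2E3–RetCOR corepressor complex / Incubation: Compound–protein incubation for 5 h at 4 °C / Dosing: compound at 4.8 µM, single dose / Detection: time-resolved FRET / Benchmarks: high control biotin, low control 0.6% DMSO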
V-ATPase pHluor: yeast V-ATPase proton transport regulation by pHLuorin; S. cerevisiae, pHLuorin cytosolic pH fluorescence; response, % at 10 µM; hit rate 0.37% among 350,000; in the data active means response mostly above about 7.3%, no sharp cut-off; inactive means mostly below about 5.4%; further: actives read high
GAA850 FXN act: increases GAA850 frataxin promoter reporter activity; HEK293 lucGAA850 FXN promoter luciferase reporter, 24 h; percent of 10 µM SAHA response; activation, % at 6 µM; hit rate 0.56% among 360,000; AID 540364;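 active means activation above the average of all compounds screened plus 3 SD, cutoff fixed separately per campaign, cut at about 7.5% in these data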;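 further: 0% = DMSO wells and 100% = 10 µM SAHA wells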
GalR3 antagonist: human GalR3 antagonism; O60755; HEK293 GalR3-CNG cAMP membrane potential fluorescence; galR3 body fused to GalR1 C-terminus; inhibition, % at 3 µM; hit rate 0.44% among 360,000; AID 651719;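 active means inhibition above the screen-wide average plus 3 SD, cut at about 13% in these data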;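 further: forskolin and galanin both at EC90 stimulate the cells; cAMP rise reported by CNG channel membrane potential dye signal; 0% = forskolin plus galanin with DMSO and 100% = forskolin alone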
Target sequence (O60755 1-299 limits assumed): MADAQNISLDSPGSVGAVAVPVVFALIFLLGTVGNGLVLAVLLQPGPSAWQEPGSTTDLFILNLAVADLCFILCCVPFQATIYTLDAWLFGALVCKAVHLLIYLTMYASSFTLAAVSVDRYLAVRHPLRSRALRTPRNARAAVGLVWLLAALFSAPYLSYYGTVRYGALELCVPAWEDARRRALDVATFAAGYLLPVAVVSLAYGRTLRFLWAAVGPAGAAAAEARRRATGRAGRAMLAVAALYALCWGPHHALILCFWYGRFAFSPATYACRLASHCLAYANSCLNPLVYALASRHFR
Env fusion inh: inhibitors of HIV Env-mediated cell fusion. inhibition, % at 12.3 µM. HeLa-JRFL Env/CEM21 cell fusion, luciferase. hit rate 1.1% among 360,000;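 active means mean replicate inhibition score of at least 50 and every replicate individually at or above 50; inconclusive means only one of the two criteria met; inactive means mean below 50 and not all replicates reaching 50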;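 further: 0% = plate neutral controls and 100% = maraviroc near 300 nM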
NR2E3 ag-2: agonists of human NR2E3 nuclear receptor; Q9Y5X4; CHO-S Gal4-NCOR/VP16-NR2E3 two-hybrid, luciferase; inhibition of corepressor binding, % at 3.98 µM; hit rate 0.35% among 360,000;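 active means inhibition above the mean of all tested compounds plus 3 SD, cut at about 70% in these data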;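 further: 0% = DMSO with NR2E3 transfected cells and 100% = cells lacking NR2E3 construct; higher means lower luciferase signal from less NR2E3 corepressor binding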
NR2E3 ag conf: NR2E3 agonism confirmed in two-hybrid assay; hit rate 51% among 2,300; shares compounds with NR2E3 ag-2; AID 624378; inhibition, % at 3.98 µM; CHO-S mammalian two-hybrid NR2E3-NCOR, luciferase luminescence;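 active means average inhibition above a cutoff equal to the mean inhibition of all tested compounds plus one SD, cut at about 70% in these data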;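 further: 0% = DMSO in NR2E3 cells and 100% = DMSO in cells lacking NR2E3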
GAL4-VP16 luc: GAL4-VP16 reporter inhibition in NR2E3 agonist counterscreen; hit rate 29% among 2,300; AID 624379; CHO-S GAL4-VP16 luciferase reporter, luminescence; shares compounds with NR2E3 ag-2; inhibition, % at 3.98 µM;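 active means mean inhibition above a cutoff equal to the average over all tested compounds plus one standard deviation, cut at about 70% in these data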;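 further: luciferase from a UAS reporter driven by GAL4-VP16 transactivation; 0% = DMSO with VP16-transfected cells and 100% = DMSO with cells lacking VP16; higher means less reporter light so more repression of VP16 activity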
Active calls of the source: *; i = inactive; ? = inconclusive; . = no result given; [ ] = dose if it differs, or a comment. Rows were chosen to be rich in hits. Some 2.2% of all compounds tested hit in one or more screens of this group.

SMILES	NR2E3 ag-1	V-ATPase pHluor	GAA850 FXN act	GalR3 antagonist	Env fusion inh	NR2E3 ag-2	NR2E3 ag conf	GAL4-VP16 luc
CN1CCN(C(=O)C[C@@H]2CC[C@@H]3[C@H](COC[C@H](O)CN3C(=O)Nc3ccc(F)cc3)O2)CC1	.	.	.	.	11.5[16.7 µM]	.	.	.
C[C@@H]1CN([C@H](C)CO)C(=O)c2cc(C3=CCCCC3)cnc2O[C@@H]1CN(C)C(=O)c1ccncc1	.	.	.	.	1.9[16.7 µM]	.	.	.
Cc1ccc(N/C(N)=N/c2nc(C)cc(C)n2)cc1	-2.9	-4.7	0.1	-10.4	-36.7	-9.2	.	.
CCOCCCNCC(O)c1ccccc1 (stereo not given)	-0.3	-0.3	1.6	-2.5	13.5	-12.1	.	.
O=C(O)c1ccc(S(=O)(=O)/N=C2\C=C(Nc3ccccc3F)C(=O)c3ccccc32)cc1	8.7	3.6	-5.5	-10.8	-2.6	104.4*	100.4*	46.8
O=C(CNc1ccc(C(F)(F)F)cc1)Nc1cccc(S(=O)(=O)N2CCCC2)c1	1.4	2.3	0.0	0.5	.	-30.1	.	.
COc1ccc(S(=O)(=O)N2CCC(NC(=O)OCc3c(Cl)cccc3Cl)CC2)cc1	6.0	0.2	-1.1	-7.1	-102.5	7.4	.	.
N#Cc1c(NCc2ccccc2)ccnc1NCc1cccnc1	0.6	0.8	-4.4	-3.5	106.8*	66.2	57.1	55.6
COc1ccc(NC(=O)c2cc(S(=O)(=O)N3CCCCC3)ccc2OC)cc1	1.5	0.9	-0.1	-8.2	-3.8	-17.2	.	.
C[C@@H]1CN([C@H](C)CO)C(=O)c2cc(C3=CCCC3)cnc2O[C@@H]1CN(C)Cc1ccc(C(=O)O)cc1	.	.	.	.	-12.1[16.7 µM]	.	.	.
CCc1ccc(-c2nc(CSCC(=O)NC3CC3)c(C)o2)cc1	2.1	-3.0	-13.0	-9.0	12.6	111.4*	98.1*	97.5*
Clc1ccc(-c2nnc(CSc3nnc(-c4cccs4)n3Cc3ccccc3)o2)cc1	0.2	2.1	-1.5	3.0	39.4	74.3*	87.7*	74.1*
C[C@@H]1CN([C@@H](C)CO)C(=O)c2cc(Br)cnc2O[C@@H]1CN(C)C(=O)C1CCOCC1	.	.	.	.	18.2[16.7 µM]	.	.	.
Cc1ccccc1C(=O)N[C@@H](CC(C)C)C(=O)N1CCC[C@H]1C(=O)NCc1ccccc1	.	.	.	-6.3	-47.4	.	.	.
CCOc1cc(C)c(S(=O)(=O)Nc2ccc3cn[nH]c3c2)cc1C	-3.4	-4.6	-0.8	.	.	90.6*	85.7*	69.9
C[C@@H]1CN([C@H](C)CO)C(=O)c2cc(C#CCN(C)C)cnc2O[C@@H]1CN(C)Cc1ccc(C(=O)O)cc1	.	.	.	.	-1.7[16.7 µM]	.	.	.
O=C(C[C@H]1C[C@H]2c3cc(NC(=O)c4cccnc4)ccc3O[C@H]2[C@H](CO)O1)NCC1CC1	.	.	.	.	5.3[16.7 µM]	.	.	.
C/C(=N\NC(=S)NCCc1ccccc1)c1ccc(C)cc1	1.7	-0.1	0.7	-4.3	-78.6	70.0	0.6	-5.5
Cn1c(=O)n(C)c2cc(NS(=O)(=O)c3ccc(C(C)(C)C)cc3)ccc21	2.4	-1.5	5.5	-7.6	29.6	63.2	82.4*	75.6*
O=C(N[C@@H]1CC[C@@H](CCn2cc(-c3ccccn3)nn2)O[C@H]1CO)c1ccc(F)cc1	.	.	.	.	-36.2[16.7 µM]	.	.	.
CCOC(=O)c1cc(C#N)c(N2CCN(C(=O)c3cccc(C(F)(F)F)c3)CC2)nc1C(F)(F)F	1.5	-3.1	-2.4	-2.6	6.0	49.9	25.1	40.0
Cc1nc(NCCc2ccccc2)c2oc3ccccc3c2n1	1.3	-0.1	-1.3	-9.1	-20.0	71.6*	91.1*	76.0*
COc1cccc2c1C(=O)c1c(O)c3c(c(O)c1C2=O)CC(O)(C(=O)CO)CC3OC1CC(N(C)C)C(O)C(C)O1 (stereo not given)	.	-1.3	-15.1	-4.0	58.6*	100.8*	99.2*	94.0*
c1cc2c(cc1-c1cnc3n1CCC3)OCCO2	1.6	5.0	-1.2	0.0	.	56.1	66.0	2.6
O=C(c1ccc(-c2ccccc2)cc1)c1ccccc1C(=O)N1CCOCC1	1.2	2.0	1.5	-3.9	-7.2	-5.1	.	.
SMILES	NR2E3 ag-1	V-ATPase pHluor	GAA850 FXN act	GalR3 antagonist	Env fusion inh	NR2E3 ag-2	NR2E3 ag conf	GAL4-VP16 luc
COc1ccc(S(=O)(=O)/N=C2\C=C(Nc3ccc(O)cc3)C(=O)c3ccccc32)cc1	-1.2	0.0	-14.6	-8.8	75.2*	114.0*	99.3*	99.6*
O=C(c1cc(COc2ccc(F)cc2Cl)on1)N1CCN(C2CCCCC2)C(=O)C1	-1.3	1.4	1.5	-4.0	0.3	57.4	15.5	24.3
COc1ccc(S(=O)(=O)N(C)C[C@H]2OCCCC[C@@H](C)Oc3ccc(NC(=O)CCC(F)(F)F)cc3C(=O)N([C@H](C)CO)C[C@H]2C)cc1	.	.	.	.	3.9[16.7 µM]	.	.	.
Cc1cc(C(=O)C(C)OC(=O)c2ccc(NC(=O)CC#N)cc2)c(C)n1-c1ccccc1 (stereo not given)	1.6	-5.2	-3.9	0.8	-1.3	50.3	-16.8	-8.8
Cc1cc(OCc2cc(C(=O)N3CCN(C)C(=O)[C@@H]3C)no2)cc(C)c1Cl	-0.7	1.5	-1.0	-8.4	8.1	47.7	47.2	20.0
COc1ccc(NC(=O)Nc2ccc3c(c2)C(=O)N([C@H](C)CO)C[C@H](C)[C@@H](CN(C)S(=O)(=O)c2ccc(C)cc2)O3)cc1	.	.	.	.	3.2[16.7 µM]	.	.	.
CCc1cccc(NS(=O)(=O)c2ccc3c(c2)n(C)c(=O)n3C)c1	-0.9	-1.1	1.5	-8.8	45.3	64.4	58.5	44.2
C[C@H]1CN([C@@H](C)CO)S(=O)(=O)c2ccc(-c3cccnc3)cc2O[C@H]1CN(C)C(=O)c1cccc(F)c1	.	.	.	.	25.6[16.7 µM]	.	.	.
CC(C)(NO)/C(=N/O)c1ccc(Br)cc1	1.6	6.8	-0.5	-2.9	i	48.0	12.5	-8.8
CCC(=O)NCCCc1nc(-c2ccccc2)no1	-0.5	-0.4	-0.7	-4.6	-29.7	-16.3	.	.
Cc1ccc(S(=O)(=O)N[C@H]2C=C[C@@H](CC(=O)NCc3ccncn3)O[C@@H]2CO)cc1	.	.	.	.	-0.8[16.7 µM]	.	.	.
CCCCCOc1ccc(Br)cc1CSC(=N)N	.	-1.9	-5.8	19.3*	15.5	61.5	89.6*	59.5
COC(=O)Cc1c(C)c2ccc(OC3CCCCC3=O)c(C)c2oc1=O (stereo not given)	0.2	-3.7	3.9	-10.6	-3.5	72.0*	40.0	42.0
CC(C)CC#Cc1cnc2c(c1)C(=O)N([C@@H](C)CO)C[C@H](C)[C@H](CN(C)C(=O)c1cccnc1)O2	.	.	.	.	10.2[16.7 µM]	.	.	.
Cc1nn(Cc2ccc(Cl)c(Cl)c2)c(C)c1NC(=O)c1sc2ccccc2c1Cl	-0.4	-2.5	-2.0	0.0	12.1	51.0	57.1	29.3
Cc1nc2ccccc2c(N)c1C(=O)/C=C/c1ccccc1	0.2	2.8	-4.3	-11.9	-19.2	51.1	-3.0	16.9
